Measured values taken from ChEMBL document CHEMBL4706701, “Synthesis and biological activity of selenopsammaplin A and its analogues as antitumor agents with DOT1L inhibitory activity” (Bioorg Med Chem, 2021).
Active and inactive are the calls of the source. The calls are words filed in the database; no cut-off is given here.

Assays:
[1] = molecular target: Histone-lysine N-methyltransferase, H3 lysine-79 specific (Homo sapiens) (UniProt Q8TEK3); assay: Inhibition of DOT1L in human MDA-MB-231 cells assessed as down regulation of H3K79me2 expression at 200 nM by Western blot analysis; type: cell-based
Chain of Histone-lysine N-methyltransferase, H3 lysine-79 specific (Homo sapiens) (Q8TEK3 whole entry, looked up, the tested form may be a part): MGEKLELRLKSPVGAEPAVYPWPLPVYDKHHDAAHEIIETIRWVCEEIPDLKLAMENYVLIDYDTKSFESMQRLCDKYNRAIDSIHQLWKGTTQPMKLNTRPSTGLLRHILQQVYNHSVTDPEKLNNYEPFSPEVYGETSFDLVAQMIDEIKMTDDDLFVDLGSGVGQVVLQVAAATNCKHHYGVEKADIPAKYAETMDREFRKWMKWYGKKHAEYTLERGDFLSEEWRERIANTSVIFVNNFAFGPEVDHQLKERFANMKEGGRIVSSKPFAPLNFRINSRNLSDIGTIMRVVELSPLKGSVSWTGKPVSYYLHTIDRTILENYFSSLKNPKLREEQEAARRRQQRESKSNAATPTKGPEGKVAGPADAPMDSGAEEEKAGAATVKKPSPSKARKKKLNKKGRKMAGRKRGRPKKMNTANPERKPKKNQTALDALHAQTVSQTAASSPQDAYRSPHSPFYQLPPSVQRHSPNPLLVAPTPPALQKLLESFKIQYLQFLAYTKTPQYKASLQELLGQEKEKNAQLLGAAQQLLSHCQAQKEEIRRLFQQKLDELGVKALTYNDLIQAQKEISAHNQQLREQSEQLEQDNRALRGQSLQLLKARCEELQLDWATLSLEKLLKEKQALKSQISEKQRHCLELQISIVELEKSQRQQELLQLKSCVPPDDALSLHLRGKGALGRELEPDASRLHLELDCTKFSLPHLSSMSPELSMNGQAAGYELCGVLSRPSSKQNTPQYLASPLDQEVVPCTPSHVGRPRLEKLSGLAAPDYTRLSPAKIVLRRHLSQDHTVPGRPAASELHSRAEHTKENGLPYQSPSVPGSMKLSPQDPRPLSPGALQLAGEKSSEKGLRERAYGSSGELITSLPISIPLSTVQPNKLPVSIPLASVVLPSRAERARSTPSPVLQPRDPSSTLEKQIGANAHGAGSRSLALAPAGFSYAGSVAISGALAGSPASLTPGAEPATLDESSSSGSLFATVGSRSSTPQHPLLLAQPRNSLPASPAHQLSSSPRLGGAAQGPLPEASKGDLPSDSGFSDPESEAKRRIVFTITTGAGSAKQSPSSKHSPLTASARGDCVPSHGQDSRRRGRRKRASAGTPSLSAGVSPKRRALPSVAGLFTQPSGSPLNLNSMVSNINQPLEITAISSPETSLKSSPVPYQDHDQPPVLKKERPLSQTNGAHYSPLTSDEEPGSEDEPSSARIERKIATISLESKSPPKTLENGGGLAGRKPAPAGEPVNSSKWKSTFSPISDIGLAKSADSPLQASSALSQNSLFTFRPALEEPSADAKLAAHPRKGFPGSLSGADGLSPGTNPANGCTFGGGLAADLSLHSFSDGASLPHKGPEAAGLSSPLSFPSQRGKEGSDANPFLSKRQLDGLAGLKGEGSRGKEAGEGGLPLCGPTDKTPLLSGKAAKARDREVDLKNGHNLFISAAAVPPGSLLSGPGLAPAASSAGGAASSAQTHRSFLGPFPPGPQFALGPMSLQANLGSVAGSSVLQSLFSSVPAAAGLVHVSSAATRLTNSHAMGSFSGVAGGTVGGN
How it was run: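 MDA-MB-231 lysates were made in 2× SDS sample buffer with vanadate and fluoride. 5-20 μg protein was run on 8–15% SDS-PAGE and blotted to PVDF. Membranes were blocked in 5% BSA, probed for H3K79me2 with total histone H3, and detected by ECL. Mean ± SD (n = 3), representative of three separate experiments.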

SNU-638 = assay: Cytotoxicity against human SNU-638 cells assessed as reduction in cell viability by SRB assay; type: functional, cell-based
How it was run: (§1)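 Cells seeded in 96-well plates and exposed to compounds for the stated times. Zero-day controls were incubated 30 min. Cells were fixed and stained with 0.4% SRB in 1% acetic acid, and bound dye was dissolved in 10 mM Tris (pH 10.0). A515 was read, and IC50 was calculated by non-linear regression.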

SK-HEP1 = assay: Cytotoxicity against human SK-HEP1 cells assessed as reduction in cell viability by SRB assay; type: functional, cell-based; how it was run: as §1
A549 = assay: Cytotoxicity against human A549 cells assessed as reduction in cell viability by SRB assay; type: functional, cell-based; how it was run: as §1
MDA-MB-231 [2] = assay: Cytotoxicity against human MDA-MB-231 cells assessed as reduction in cell viability by SRB assay; type: functional, cell-based; how it was run: as §1
HCT-116 = assay: Cytotoxicity against human HCT-116 cells assessed as reduction in cell viability by SRB assay; type: functional, cell-based; how it was run: as §1
[3] = molecular target: Histone-lysine N-methyltransferase, H3 lysine-79 specific (Homo sapiens) (UniProt Q8TEK3); assay: Inhibition of DOT1L in human MDA-MB-231 cells assessed as effect on H3K36 methylation at 200 nM by Western blot analysis; type: cell-based
How it was run: (§2)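 MDA-MB-231 cell lysates in 2× SDS buffer, protein by BCA; 5–20 μg on 8–15% SDS-PAGE, transferred to PVDF, BSA-blocked and probed with antibodies to H3K4me2, H3K27me2, H3K36me2, H3K79me2 and total histone H3; ECL detection. Mean ± SD (n = 3), three separate experiments.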

[4] = molecular target: Histone-lysine N-methyltransferase, H3 lysine-79 specific (Homo sapiens) (UniProt Q8TEK3); assay: Inhibition of human N-terminal GST-tagged DOT1L (2 to 416 residues) expressed in Escherichia coli at 200 nM using DOT1L substrate measured after 2 hrs in presence of SAM by ELISA
How it was run: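 Cell-free DOT1L enzyme activity assay using 500 ng DOT1L per well. Compound was incubated 2 h before read-out. EPZ-5676 (100 nM) was the positive control. Mean ± SD (n = 3), representative of three separate experiments.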

[5] = molecular target: Histone-lysine N-methyltransferase, H3 lysine-79 specific (Homo sapiens) (UniProt Q8TEK3); assay: Inhibition of DOT1L in human MDA-MB-231 cells assessed as effect on H3K27 methylation at 200 nM by Western blot analysis; type: cell-based; how it was run: as §2
MDA-MB-231 [6] = assay: Antiinvasive activity in human MDA-MB-231 cells assessed as reduction in cell invasion through matrigel-coated chamber at 400 nM after 24 hrs by diff-quik staining based microscopic analysis; type: functional
How it was run: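 MDA-MB-231 cells pretreated with compound (50–400 nM) for 24 h, harvested into serum-free medium and plated at 0.5–1 × 10⁶ cells/chamber on transwell inserts (8 μm pores) coated with type I collagen and 1:20 Matrigel/PBS; 30% FBS medium as chemoattractant below. After 24 h, invaded cells fixed, Diff-Quik stained, counted in 5 random fields at 200×; three separate experiments.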

[7] = molecular target: Histone-lysine N-methyltransferase, H3 lysine-79 specific (Homo sapiens) (UniProt Q8TEK3); assay: Inhibition of DOT1L in human MDA-MB-231 cells assessed as effect on H3K4 methylation at 200 nM by Western blot analysis; type: cell-based; how it was run: as §2
MDA-MB-231 [8] = assay: Antimigratory activity in human MDA-MB-231 cells assessed as suppression of wound closure at 400 nM after 24 hrs by microscopic analysis; type: functional, cell-based
How it was run: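 MDA-MB-231 monolayers at 80–90% confluence scratched with a pipette tip, washed with PBS, then kept 24 h in medium with 1% FBS plus compound at various concentrations. Wounds photographed at 0 and 24 h; area measured by image analysis and expressed as wound healing (%) relative to the 0 h area. Mean ± SD (n = 3), three separate experiments.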

[9] = molecular target: Histone-lysine N-methyltransferase, H3 lysine-79 specific (Homo sapiens) (UniProt Q8TEK3); assay: Inhibition of DOT1L in human MDA-MB-231 cells assessed as effect on histone H3 methylation at 200 nM by Western blot analysis; type: cell-based; how it was run: as §2
[10] = Toxicity in human MDA-MB-231 cells xenografted BALB/c nu mouse assessed as body weight loss at 5 mg/kg, ip administered thrice per week for 38 days measured once per week during compound dosing; type: organism-based; conditions: in vivo, 912 h, time 38 day
How it was run: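 Female BALB/c-nu mice (5–6 wk) given 1 × 10⁷ luciferase-expressing MDA-MB-231 cells in 50:50 DMEM/Matrigel into the fourth fat pad; randomized after 10 days (six per group). Dosed ip in EtOH/Cremophor/saline (5:5:90) three times weekly for 38 days. Tumor L, W, H measured by caliper, volume = LWH/2; body weight weekly; tumors excised and weighed at termination.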

[11] = Selectivity ratio of IC50 for human MCF-10A cells to IC50 for human SK-HEP1 cells
How it was run: (§3)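 Cytotoxicity by SRB assay: cells seeded in 96-well plates and treated with compounds; fixed, stained with 0.4% SRB in 1% acetic acid, dye dissolved in 10 mM Tris (pH 10.0), absorbance read at 515 nm. IC50 by non-linear regression, means of at least three experiments; ratio of MCF10A IC50 to cancer-line IC50.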

[12] = Selectivity ratio of IC50 for human MCF-10A cells to IC50 for human SNU-638 cells; how it was run: as §3
[13] = Selectivity ratio of IC50 for human MCF-10A cells to IC50 for human HCT-116 cells; type: toxicity; conditions: MCF-10A cells versus HCT-116 cells, read-out: Ratio IC50
[14] = Selectivity ratio of IC50 for human MCF-10A cells to IC50 for human MDA-MB-231 cells; type: toxicity; conditions: MCF-10A cells versus MDA-MB-231 cells, read-out: Ratio IC50
[15] = Selectivity ratio of IC50 for human MCF-10A cells to IC50 for human A549 cells; type: toxicity; conditions: MCF-10A cells versus A549 cells, read-out: Ratio IC50
MCF-10A = assay: Cytotoxicity against human MCF-10A cells assessed as reduction in cell viability by SRB assay; type: cell-based; how it was run: as §1

Structure (SMILES) | H3K79me2 downregulation (active/not active) [1] | IC50 (SNU-638) | IC50 (SK-HEP1) | IC50 (A549) | IC50 (MDA-MB-231 [2]) | IC50 (HCT-116) | inhibition [4] | further results
O=C(NCC[Se][Se]CCNC(=O)/C(Cc1ccc(F)c(F)c1)=N/O)/C(Cc1ccc(F)c(F)c1)=N/O | Active | 50 nM | 270 nM | 330 nM | 420 nM | 180 nM | – | –
O=C(NCC[Se][Se]CCNC(=O)/C(Cc1ccc(Cl)cc1)=N/O)/C(Cc1ccc(Cl)cc1)=N/O | Active | 220 nM | 330 nM | 250 nM | 330 nM | 280 nM | – | –
O=C(NCC[Se][Se]CCNC(=O)/C(Cc1ccc(F)cc1)=N/O)/C(Cc1ccc(F)cc1)=N/O | – | 70 nM | 140 nM | 100 nM | 130 nM | 110 nM | – | –
O=C(NCC[Se][Se]CCNC(=O)/C(Cc1ccc2ccccc2c1)=N/O)/C(Cc1ccc2ccccc2c1)=N/O | inactive | 270 nM | 170 nM | 380 nM | 190 nM | 120 nM | – | –
O=C(NCCSSCCNC(=O)/C(Cc1ccc(O)c(Br)c1)=N/O)/C(Cc1ccc(O)c(Br)c1)=N/O [PSAMMAPLIN A] | – | 560 nM | 1290 nM | 1760 nM | 1310 nM | 610 nM | inactive | inhibition [3]: inactive; inhibition [5]: inactive; Activity (MDA-MB-231 [6]): inactive; inhibition [7]: inactive; Activity (MDA-MB-231 [8]): inactive; inhibition [9]: inactive
O=C(NCC[Se][Se]CCNC(=O)/C(Cc1ccc(Cl)c(Cl)c1)=N/O)/C(Cc1ccc(Cl)c(Cl)c1)=N/O | Active | 180 nM | 320 nM | 280 nM | 250 nM | 520 nM | – | –
CC(C)(C)c1ccc(C/C(=N\O)C(=O)NCC[Se][Se]CCNC(=O)/C(Cc2ccc(C(C)(C)C)cc2)=N/O)cc1 | Active | 280 nM | 190 nM | 100 nM | 100 nM | 130 nM | Active | –
CC(=O)O[C@H]1C(=O)[C@@]2(C)[C@H]([C@H](OC(=O)c3ccccc3)[C@]3(O)C[C@H](OC(=O)[C@H](O)[C@@H](NC(=O)c4ccccc4)c4ccccc4)C(C)=C1C3(C)C)[C@]1(OC(C)=O)CO[C@@H]1C[C@@H]2O [PACLITAXEL] | – | – | – | – | – | – | – | Activity [10]: Toxic
O=C(NCC[Se][Se]CCNC(=O)/C(Cc1ccc([N+](=O)[O-])cc1)=N/O)/C(Cc1ccc([N+](=O)[O-])cc1)=N/O | Active | 60 nM | 170 nM | 90 nM | 90 nM | 90 nM | Active | –
O=C(NCC[Se][Se]CCNC(=O)/C(Cc1ccc(O)c(F)c1)=N/O)/C(Cc1ccc(O)c(F)c1)=N/O | Active | 20 nM | 130 nM | 20 nM | 190 nM | 10 nM | Active | –
O=C(NCC[Se][Se]CCNC(=O)/C(Cc1ccc(O)c(Br)c1)=N/O)/C(Cc1ccc(O)c(Br)c1)=N/O | Active | 20 nM | 210 nM | 30 nM | 160 nM | 10 nM | Active | Ratio IC50 [11]: 77; Ratio IC50 [12]: >100; selectivity ratio [13]: > 100; selectivity ratio [14]: > 100; selectivity ratio [15]: > 100; IC50 (MCF-10A): 16100 nM
O=C(NCC[Se][Se]CCNC(=O)/C(Cc1ccc(O)c(Cl)c1)=N/O)/C(Cc1ccc(O)c(Cl)c1)=N/O | Active | 10 nM | 110 nM | 20 nM | 170 nM | 10 nM | Active | –
O=C(NCC[Se][Se]CCNC(=O)/C(Cc1ccc(OCc2ccccc2)cc1)=N/O)/C(Cc1ccc(OCc2ccccc2)cc1)=N/O | Active | 410 nM | 280 nM | 140 nM | 140 nM | 100 nM | Active | –
COc1cc([C@@H]2c3cc4c(cc3[C@@H](O[C@@H]3O[C@@H]5CO[C@@H](C)O[C@H]5[C@H](O)[C@H]3O)[C@H]3COC(=O)[C@H]23)OCO4)cc(OC)c1O [ETOPOSIDE] | – | 200 nM | 400 nM | – | 8700 nM | 1200 nM | – | –
O=C(NCC[Se][Se]CCNC(=O)/C(Cc1ccc(Br)cc1)=N/O)/C(Cc1ccc(Br)cc1)=N/O | Active | 150 nM | 310 nM | 310 nM | 390 nM | 170 nM | – | –
CCOc1ccc(C/C(=N\O)C(=O)NCC[Se][Se]CCNC(=O)/C(Cc2ccc(OCC)cc2)=N/O)cc1 | Active | 30 nM | 180 nM | 50 nM | 200 nM | 70 nM | Active | –
